Test results reported in ChEMBL document CHEMBL1140972, “Synthesis and structure-activity relationship of 3-phenylquinoxaline 1,4-di-N-oxide derivatives as antimalarial agents” (Eur J Med Chem, 2008).

What was measured:
[1] = tested on: Plasmodium falciparum; assay: Antimalarial activity after 48 hrs against chloroquine-resistant Plasmodium falciparum K1 by [3H]hypoxanthine uptake; type: functional, organism-based
Procedure, shortened: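 Asynchronous P. falciparum K1 culture (65-75% ring stage, 0.5% parasitemia; chloroquine, pyrimethamine, cycloguanil resistant) at 2.5% hematocrit in RPMI 1640 with 0.5% Albumax II, glucose, L-glutamine, 5 µM hypoxanthine. Triplicate 3-fold dilutions 10.0–0.0412 µg/mL, DMSO ≤0.01% final, 37 °C, 5% CO2. [3H]-hypoxanthine (0.2 µCi/well) added at 24 h, incorporation counted after further 24 h. IC50 by curve fit, 2–3 experiments.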

[2] = Resistant index, ratio of IC50 for chloroquine-resistant Plasmodium falciparum K1 to IC50 for chloroquine-sensitive Plasmodium falciparum 3D7; type: functional
Procedure, shortened: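 IC50 against K1 divided by IC50 against 3D7 (drug-sensitive NF54 clone). Both from [3H]-hypoxanthine incorporation over 48 h: asynchronous cultures at 0.5% parasitemia, 2.5% hematocrit, 3-fold dilutions 10.0–0.0412 µg/mL in triplicate. Label added at 24 h. Means of 2–3 independent experiments.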

[3] = tested on: KB; assay: Cytotoxicity against human KB cells after 48 hrs by alamar blue assay; type: cell-based
[4] = tested on: Plasmodium falciparum; assay: Antimalarial activity after 48 hrs against chloroquine-sensitive Plasmodium falciparum 3D7 by [3H]hypoxanthine uptake; type: functional, organism-based
Procedure, shortened: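 Asynchronous culture (65-75% rings, 0.5% parasitemia, 2.5% final hematocrit) in RPMI 1640 with 0.5% Albumax II, 0.2% glucose, 0.03% L-glutamine and 5 µM hypoxanthine. Triplicate wells with a 3-fold series of 10.0–0.0412 µg/mL; final DMSO ≤0.01%. 37 °C, 5% CO2: 24 h, then 0.2 µCi/well [3H]hypoxanthine for a further 24 h. Frozen, harvested, scintillation-counted. IC50 from curve fit; mean of 2–3 experiments.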

[5] = Selectivity index, ratio of IC50 for human KB cells to IC50 for chloroquine-sensitive Plasmodium falciparum 3D7; type: toxicity, cell-based; details: read-out: Ratio IC50
Procedure, shortened: (§1)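 KB IC50 divided by the parasite IC50 (K1 or 3D7). KB cells seeded at 4×10^4 cells/mL in RPMI 1640 with 10% heat-inactivated FCS and grown 24 h. Triplicate dilution series then added for 72 h. AlamarBlue for 2–4 h, fluorescence ex 530/em 585 nm, IC50 by curve fit. Podophyllotoxin as positive control.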

[6] = Selectivity index, ratio of IC50 for human KB cells to IC50 for chloroquine-resistant Plasmodium falciparum K1; type: toxicity, cell-based; details: read-out: Ratio IC50; procedure, shortened: as §1

Cc1ccc2c(c1)[n+]([O-])c(C#N)c(-c1ccc(OC(F)(F)F)cc1)[n+]2[O-]
IC50 [1]: 380 nM
Ratio IC50 [2]: 0.51
IC50 [3]: 8120 nM
IC50 [4]: 750 nM
selectivity ratio [5]: 10.8
selectivity ratio [6]: 21.4

COc1ccc2c(c1)[n+]([O-])c(C#N)c(-c1ccccc1)[n+]2[O-]
IC50 [1]: 720 nM
Ratio IC50 [2]: 0.49
IC50 [3]: 10500 nM
IC50 [4]: 1470 nM
selectivity ratio [5]: 7.12
selectivity ratio [6]: 14.5

N#Cc1c(-c2ccc(OC(F)(F)F)cc2)[n+]([O-])c2ccccc2[n+]1[O-]
IC50 [1]: 270 nM
Ratio IC50 [2]: 0.21
IC50 [3]: 2760 nM
IC50 [4]: 1270 nM
selectivity ratio [5]: 2.17
selectivity ratio [6]: 10.3

N#Cc1c(-c2ccc(Cl)cc2)[n+]([O-])c2ccc(F)cc2[n+]1[O-]
IC50 [4]: 4210 nM

Cc1ccc(-c2c(C#N)[n+]([O-])c3cc(C(F)(F)F)ccc3[n+]2[O-])cc1
IC50 [1]: 870 nM
Ratio IC50 [2]: 1.21
IC50 [3]: 3170 nM
IC50 [4]: 720 nM
selectivity ratio [5]: 4.4
selectivity ratio [6]: 3.64

CCOC(=O)c1c(-c2ccccc2)[n+]([O-])c2cc(C)c(C)cc2[n+]1[O-]
IC50 [1]: > 10000 nM
IC50 [3]: > 60000 nM
IC50 [4]: 1180 nM
selectivity ratio [5]: > 50

N#Cc1c(-c2ccccc2)[n+]([O-])c2ccc(C(F)(F)F)cc2[n+]1[O-]
IC50 [1]: 180 nM
Ratio IC50 [2]: 0.55
IC50 [3]: 2820 nM
IC50 [4]: 330 nM
selectivity ratio [5]: 8.55
selectivity ratio [6]: 15.7

COc1ccc(-c2c(C#N)[n+]([O-])c3cc(OC)ccc3[n+]2[O-])cc1
IC50 [4]: 2290 nM

COc1ccc2c(c1)[n+]([O-])c(C#N)c(-c1ccc(F)cc1)[n+]2[O-]
IC50 [1]: 360 nM
Ratio IC50 [2]: 0.42
IC50 [3]: 18500 nM
IC50 [4]: 870 nM
selectivity ratio [5]: 21.3
selectivity ratio [6]: 50.9

COc1ccc2c(c1)[n+]([O-])c(C#N)c(-c1ccc(C)cc1)[n+]2[O-]
IC50 [1]: 2290 nM
Ratio IC50 [2]: 2.83
IC50 [3]: 17000 nM
IC50 [4]: 810 nM
selectivity ratio [5]: 20.9
selectivity ratio [6]: 7.39

N#Cc1c(-c2ccc(OC(F)(F)F)cc2)[n+]([O-])c2ccc(C(F)(F)F)cc2[n+]1[O-]
IC50 [1]: 550 nM
Ratio IC50 [2]: 0.28
IC50 [3]: 13400 nM
IC50 [4]: 1930 nM
selectivity ratio [5]: 6.97
selectivity ratio [6]: 24.4

Cc1cc2c(cc1C)[n+]([O-])c(-c1ccc(OC(F)(F)F)cc1)c(C#N)[n+]2[O-]
IC50 [4]: > 5000 nM

Cc1ccc(-c2c(C#N)[n+]([O-])c3cc(F)ccc3[n+]2[O-])cc1
IC50 [4]: > 10000 nM

CCOC(=O)c1c(-c2ccccc2)[n+]([O-])c2ccc(Cl)cc2[n+]1[O-]
IC50 [4]: 3220 nM

N#Cc1c(-c2ccc(F)cc2)[n+]([O-])c2cc(Cl)c(Cl)cc2[n+]1[O-]
IC50 [4]: > 10000 nM

COc1ccc2c(c1)[n+]([O-])c(C#N)c(-c1ccc(Cl)cc1)[n+]2[O-]
IC50 [1]: 470 nM
Ratio IC50 [2]: 0.64
IC50 [3]: 17500 nM
IC50 [4]: 730 nM
selectivity ratio [5]: 24
selectivity ratio [6]: 37.5

COc1ccc(-c2c(C#N)[n+]([O-])c3cc(Cl)c(Cl)cc3[n+]2[O-])cc1
IC50 [4]: > 20000 nM

Cc1ccc(-c2c(C#N)[n+]([O-])c3cc(Cl)ccc3[n+]2[O-])cc1
IC50 [4]: > 10000 nM

O=C(O)c1c(-c2ccc(Cl)cc2)[n+]([O-])c2ccccc2[n+]1[O-]
IC50 [4]: > 10000 nM

N#Cc1c(-c2ccc(OC(F)(F)F)cc2)[n+]([O-])c2ccc(Cl)cc2[n+]1[O-]
IC50 [1]: 930 nM
Ratio IC50 [2]: 1.31
IC50 [3]: 2350 nM
IC50 [4]: 710 nM
selectivity ratio [5]: 3.31
selectivity ratio [6]: 2.53

N#Cc1c(-c2ccc(OC(F)(F)F)cc2)[n+]([O-])c2ccc(F)cc2[n+]1[O-]
IC50 [1]: > 8000 nM
IC50 [3]: 2610 nM
IC50 [4]: 1700 nM
selectivity ratio [5]: 1.54

CCOC(=O)c1c(-c2ccccc2)[n+]([O-])c2ccc(OC)cc2[n+]1[O-]
IC50 [4]: > 10000 nM

COc1ccc(-c2c(C#N)[n+]([O-])c3ccccc3[n+]2[O-])cc1
IC50 [4]: 3140 nM

Cc1ccc(-c2c(C#N)[n+]([O-])c3cc(C)ccc3[n+]2[O-])cc1
IC50 [1]: 950 nM
Ratio IC50 [2]: 0.73
IC50 [3]: 25000 nM
IC50 [4]: 1300 nM
selectivity ratio [5]: 19.2
selectivity ratio [6]: 26.2

CCOC(=O)c1c(-c2ccccc2)[n+]([O-])c2cc(Cl)c(Cl)cc2[n+]1[O-]
IC50 [4]: > 7000 nM

N#Cc1c(-c2ccccc2)[n+]([O-])c2ccc(Cl)cc2[n+]1[O-]
IC50 [4]: > 5000 nM

N#Cc1c(-c2ccc(OC(F)(F)F)cc2)[n+]([O-])c2cc(Cl)c(Cl)cc2[n+]1[O-]
IC50 [4]: > 10000 nM

COc1ccc(-c2c(C#N)[n+]([O-])c3cc(F)ccc3[n+]2[O-])cc1
IC50 [4]: > 20000 nM

COC(=O)c1ccc(-c2c(C#N)[n+]([O-])c3cc(C)ccc3[n+]2[O-])cc1
IC50 [4]: 2150 nM

COC(=O)c1ccc(-c2c(C#N)[n+]([O-])c3cc(C(F)(F)F)ccc3[n+]2[O-])cc1
IC50 [4]: 2030 nM

COc1ccc(-c2c(C#N)[n+]([O-])c3cc(Cl)ccc3[n+]2[O-])cc1
IC50 [4]: > 10000 nM

Cc1ccc(-c2c(C#N)[n+]([O-])c3ccccc3[n+]2[O-])cc1
IC50 [4]: 3460 nM

COC(=O)c1ccc(-c2c(C#N)[n+]([O-])c3cc(OC)ccc3[n+]2[O-])cc1
IC50 [4]: 3160 nM

N#Cc1c(-c2ccccc2)[n+]([O-])c2ccc(F)cc2[n+]1[O-]
IC50 [4]: > 10000 nM

COc1ccc(-c2c(C#N)[n+]([O-])c3cc(C(F)(F)F)ccc3[n+]2[O-])cc1
IC50 [4]: 2440 nM

COC(=O)c1ccc(-c2c(C#N)[n+]([O-])c3cc(Cl)ccc3[n+]2[O-])cc1
IC50 [4]: > 20000 nM

COc1cc([C@@H]2c3cc4c(cc3[C@H](O)[C@H]3COC(=O)[C@H]23)OCO4)cc(OC)c1OC [PODOFILOX]
IC50 [3]: 3 nM

COc1ccc(-c2c(C#N)[n+]([O-])c3cc(C)ccc3[n+]2[O-])cc1
IC50 [4]: 2770 nM

Cc1ccc(-c2c(C(=O)O)[n+]([O-])c3ccccc3[n+]2[O-])cc1
IC50 [4]: > 10000 nM

N#Cc1c(-c2ccc(F)cc2)[n+]([O-])c2ccc(F)cc2[n+]1[O-]
IC50 [4]: 5780 nM

CCOC(=O)c1c(-c2ccccc2)[n+]([O-])c2ccccc2[n+]1[O-]
IC50 [4]: > 10000 nM

N#Cc1c(-c2ccc(F)cc2)[n+]([O-])c2ccc(Cl)cc2[n+]1[O-]
IC50 [4]: 5830 nM

N#Cc1c(-c2ccccc2)[n+]([O-])c2ccccc2[n+]1[O-]
IC50 [4]: 2350 nM

CCOC(=O)c1c(-c2ccccc2)[n+]([O-])c2cc(F)c(F)cc2[n+]1[O-]
IC50 [4]: > 10000 nM

CCOC(=O)c1c(-c2ccc(Cl)cc2)[n+]([O-])c2ccccc2[n+]1[O-]
IC50 [4]: > 10000 nM

N#Cc1c(-c2ccc(Cl)cc2)[n+]([O-])c2ccc(Cl)cc2[n+]1[O-]
IC50 [4]: > 5000 nM

COC(=O)c1ccc(-c2c(C#N)[n+]([O-])c3cc(F)ccc3[n+]2[O-])cc1
IC50 [4]: > 20000 nM

CCN(CC)CCCC(C)Nc1ccnc2cc(Cl)ccc12 (centres undefined) [CHLOROQUINE]
IC50 [3]: 110000 nM

COc1ccc(-c2c(C#N)[n+]([O-])c3cc(C)c(C)cc3[n+]2[O-])cc1
IC50 [4]: 3020 nM

N#Cc1c(-c2ccc(F)cc2)[n+]([O-])c2ccccc2[n+]1[O-]
IC50 [4]: 3910 nM

CCOC(=O)c1c(-c2ccccc2)[n+]([O-])c2ccc(C)cc2[n+]1[O-]
IC50 [4]: > 10000 nM

CCOC(=O)c1c(-c2ccc(C)cc2)[n+]([O-])c2ccccc2[n+]1[O-]
IC50 [4]: > 10000 nM

COC(=O)c1ccc(-c2c(C#N)[n+]([O-])c3ccccc3[n+]2[O-])cc1
IC50 [4]: 6540 nM
